Experimental findings from ChEMBL document CHEMBL4406847, “Tryptoline-based benzothiazoles re-sensitize MRSA to β-lactam antibiotics” (Bioorg Med Chem, 2019) are described below.

The test system of data set [1] is Staphylococcus aureus. Nature of the data set: Antibacterial activity against methicillin resistant Staphylococcus aureus ATCC BAA-44 at 128 to 256 ug/ml after 18 hrs by broth microdilution method. The format is functional, organism-based.
Data set [2] has as its system Staphylococcus aureus. Nature of the data set: Potentiation of cefazolin induced antibacterial activity against methicillin resistant Staphylococcus aureus NRS100 assessed as minimum resensitizing concentration after 18 hrs by broth microdilution method. The format is functional. The note with it: NRS100, 18 h, read-out: MEC. Summed up:
(§1)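 Compound titrated in the presence of cefazolin at its CLSI breakpoint (8 μg/mL); MRC is the compound concentration at which no overnight growth occurs, in μg/mL; confirmed in triplicate.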

For data set [3], the system named is Staphylococcus aureus. Nature of the data set: Antibacterial activity against methicillin resistant Staphylococcus aureus ATCC BAA-1764 after 18 hrs by broth microdilution method. The conditions noted are these: ATCC BAA-1764, 18 h. The format is functional. A digest of the protocol:
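Compound alone, MIC by standard CLSI broth microdilution; lowest concentration with no growth, reported in μg/mL; confirmed in triplicate.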
Background: In broth dilution the organism is exposed to a series of concentrations in liquid medium.

Data set [4] deals with Staphylococcus aureus. Nature of the data set: Potentiation of cefazolin induced antibacterial activity against methicillin resistant Staphylococcus aureus ATCC BAA-1764 assessed as minimum resensitizing concentration after 18 hrs by broth microdilution method. The note with it: ATCC BAA-1764, 18 h, read-out: MEC. The format is functional. Summed up: as §1
Data set [5] relates to Staphylococcus aureus. Nature of the data set: Potentiation of cefazolin induced antibacterial activity against methicillin resistant Staphylococcus aureus NR-46411 assessed as minimum resensitizing concentration after 18 hrs by broth microdilution method. The format is functional. The conditions noted are these: NR-46411, 18 h, read-out: MEC. Summed up:
as §1

The subject of data set [6] is Staphylococcus aureus. Nature of the data set: Potentiation of cefuroxime induced antibacterial activity against Staphylococcus aureus ATCC BAA-1683 assessed as minimum resensitizing concentration after 18 hrs by broth microdilution method. The format is functional. The conditions noted are these: ATCC BAA-1683, 18 h, read-out: MEC. A digest of the protocol: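 MRSA BAA-1683 grown overnight with cefuroxime plus varying analogue, method as for cefazolin MRC (antibiotic at CLSI breakpoint); MRC = analogue concentration giving no overnight growth; confirmed in triplicate.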

Data set [7] has as its system Staphylococcus aureus. Nature of the data set: Potentiation of cefazolin induced antibacterial activity against methicillin resistant Staphylococcus aureus ATCC BAA-44 assessed as minimum resensitizing concentration after 18 hrs by broth microdilution method. The conditions noted are these: ATCC BAA-44, 18 h, read-out: MEC. The format is functional. A digest of the protocol:
as §1

A short description of data set [8]: Cytotoxicity against human HeLa cells assessed as cell growth inhibition measured after 24 hrs by Celltiter Glo luminescent assay. The note with it: HeLa cells. The format is cell-based. (In general: ATP-based viability assays read luminescence as a measure of living cells.)
The test system of data set [9] is Staphylococcus aureus. Nature of the data set: Potentiation of cefuroxime mediated antibacterial activity against methicillin resistant Staphylococcus aureus NRS100 assessed as minimum resensitizing concentration after 18 hrs by broth microdilution method. The note with it: NRS100, 18 h, read-out: MEC. The format is functional. A digest of the protocol: (§2)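 Compound titrated with cefuroxime, using the same method as the cefazolin MRC; MRC is the lowest compound concentration preventing overnight growth, in μg/mL.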

Data set [10] relates to Staphylococcus aureus. Nature of the data set: Potentiation of cefazolin induced antibacterial activity against Staphylococcus aureus ATCC BAA-1683 assessed as minimum resensitizing concentration after 18 hrs by broth microdilution method. The format is functional. The conditions noted are these: ATCC BAA-1683, 18 h, read-out: MEC. Summed up: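 MRSA BAA-1683 grown overnight with cefazolin held at its CLSI breakpoint, 8 μg/mL, plus varying analogue; MRC = analogue concentration giving no overnight growth; confirmed in triplicate.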

Data set [11] deals with Staphylococcus aureus. Nature of the data set: Potentiation of cefuroxime induced antibacterial activity against methicillin resistant Staphylococcus aureus NR-46411 assessed as minimum resensitizing concentration after 18 hrs by broth microdilution method. The format is functional. The conditions noted are these: NR-46411, 18 h, read-out: MEC. A digest of the protocol:
as §2

Data set [12] concerns Staphylococcus aureus. Nature of the data set: Potentiation of cefuroxime induced antibacterial activity against methicillin resistant Staphylococcus aureus ATCC BAA-1764 assessed as minimum resensitizing concentration after 18 hrs by broth microdilution method. The note with it: ATCC BAA-1764, 18 h, read-out: MEC. The format is functional. Summed up: as §2
For data set [13], the system named is Staphylococcus aureus. Nature of the data set: Potentiation of cefuroxime induced antibacterial activity against methicillin resistant Staphylococcus aureus NRS384 assessed as minimum resensitizing concentration after 18 hrs by broth microdilution method. The format is functional. The note with it: NRS384, 18 h, read-out: MEC. Summed up:
as §2

Data set [14] relates to Staphylococcus aureus. Nature of the data set: Potentiation of cefazolin induced antibacterial activity against methicillin resistant Staphylococcus aureus NRS384 assessed as minimum resensitizing concentration after 18 hrs by broth microdilution method. The format is functional. The conditions noted are these: NRS384, 18 h, read-out: MEC. Summed up:
as §1

SMILES strings stand for the structures. Active and inactive are the calls of the source.

Consider `Cc1nnc(SCC2=C(C(=O)O)N3C(=O)[C@@H](NC(=O)Cn4cnnn4)[C@H]3SC2)s1`, for which, in the data set on Staphylococcus aureus [1], the result was Active.
Same read-out and setting: under `CO/N=C(\C(=O)N[C@@H]1C(=O)N2C(C(=O)O)=C(COC(N)=O)CS[C@H]12)c1ccco1` stands “Active”.
One may read the MIC as the smallest concentration in the dilution series that meets the test's criterion for growth inhibition. Higher therefore signals weaker potency. Usually GI50 stands for the concentration at which growth is held to half of that of the control. Turning to `Nc1cc(Cl)c2nc(N3CCc4c([nH]c5ccc(Cl)cc45)C3)sc2c1`, the minimal effective concentration in the data set with Staphylococcus aureus [2] is 4 µg/mL; with Staphylococcus aureus [4], 0.5 µg/mL; in the data set with Staphylococcus aureus [5] it was 0.5 µg/mL; in the data set on Staphylococcus aureus [6], 8 µg/mL; in the data set with Staphylococcus aureus [7] it was 2 µg/mL; in the data set on Staphylococcus aureus [9], 4 µg/mL. In addition, the minimal effective concentration in the data set with Staphylococcus aureus [10] is 1 µg/mL; in the data set on Staphylococcus aureus [11] it was less than 0.25 µg/mL; in the data set on Staphylococcus aureus [12] it was 32 µg/mL; in the data set with Staphylococcus aureus [13] it was 4 µg/mL; in the data set on Staphylococcus aureus [14] it was 4 µg/mL. In the data set with Staphylococcus aureus [3], this compound displayed an MIC of more than 32 µg/mL. The GI50 at 24 h in [8] is more than 100 µg/mL.
